Columns and labels:
[1] = Study 1B multiple-dose pharmacokinetics; assay type: in vivo, human
Method in brief: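 Men (5, 10, 20 mg) and women (5, 10 mg) were dosed orally, fed, daily for 12 days. Plasma was sampled on day 1 predose to […]. Urine came from the 5 mg cohort predose days 1–16 then in 24-h intervals, and for 10/20 mg on day 12 at 0–24 h. Analysis was by HPLC-MS/MS and noncompartmental.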

CYP2B6 = details: cited from earlier work
CYP2C8 = details: cited from earlier work
CYP2C9 = details: cited from earlier work
CYP2D6 = details: cited from earlier work
[2] = day 12, female, 5 mg daily, n = 5, mean (SD)
[3] = day 12, female, 10 mg daily, n = 6, mean (SD)
[4] = day 12, male, 5 mg daily, n = 6, mean (SD)
[5] = day 12, male, 10 mg daily, n = 6, mean (SD)
[6] = day 12, male, 20 mg daily, n = 6, mean (SD)

Cc1ccc(Sc2ccccc2N2CCNCC2)c(C)c1 [Vortioxetine, 1‐[2‐(2,4‐dimethylphenylsulfanyl)phenyl]piperazine]
time to reach steady state ([1]; 5‐ and 20‐mg doses in men and 10‐mg dose in women): approximately 12 days
steady state of trough plasma concentrations ([1]; 10‐mg dose in men and 5‐mg dose in women): did not reach steady state even after 12 days
clearance at 12 days ([1]; both, human, plasma, oral): 333 to 867 mL/min
CL/F ([1]; day 1, female, 5 mg daily, fed, n = 5, mean (SD)): 22.3 (19.6) L/h
CL/F ([1]; day 1, female, 10 mg daily, fed, n = 6, mean (SD)): 99.3 (104.7) L/h
CL/F ([1]; day 1, male, 5 mg daily, fed, n = 6, mean (SD)): 30.6 (9.4) L/h
CL/F ([1]; day 1, male, 10 mg daily, fed, n = 6, mean (SD)): 29.1 (12.0) L/h
CL/F ([1]; day 1, male, 20 mg daily, fed, n = 6, mean (SD)): 50.4 (17.1) L/h
CL/F ([1]; day 12, female, 5 mg daily, fed, n = 5, mean (SD)): 20.2 (9.5) L/h
R(AUC), cumulative ratio of AUC values [1, 2]: 6.0 (2.0)
R(Cmax), cumulative ratio of Cmax values [1, 2]: 5.0 (1.5)
CL/F ([1]; day 12, female, 10 mg daily, fed, n = 6, mean (SD)): 69.9 (94.8) L/h
R(AUC), cumulative ratio of AUC values [1, 3]: 5.3 (2.2)
R(Cmax), cumulative ratio of Cmax values [1, 3]: 3.9 (1.5)
CL/F ([1]; day 12, male, 5 mg daily, fed, n = 6, mean (SD)): 33.1 (10.3) L/h
R(AUC), cumulative ratio of AUC values [1, 4]: 5.2 (1.4)
R(Cmax), cumulative ratio of Cmax values [1, 4]: 4.4 (1.1)
CL/F ([1]; day 12, male, 10 mg daily, fed, n = 6, mean (SD)): 23.8 (4.4) L/h
R(AUC), cumulative ratio of AUC values [1, 5]: 6.2 (0.9)
R(Cmax), cumulative ratio of Cmax values [1, 5]: 5.1 (0.6)
CL/F ([1]; day 12, male, 20 mg daily, fed, n = 6, mean (SD)): 51.5 (16.6) L/h
R(AUC), cumulative ratio of AUC values [1, 6]: 3.9 (1.0)
R(Cmax), cumulative ratio of Cmax values [1, 6]: 3.2 (0.7)
AUC(0-t) ([1]; female, human, plasma, oral, 5 mg, AUC0–24, day 1, female, 5 mg daily, fed, n = 5, mean (SD)): 47.1 ng·h/mL
AUC(0-t) ([1]; female, human, plasma, oral, 5 mg, AUC0–24, day 12, female, 5 mg daily, fed, n = 5, mean (SD)): 284 ng·h/mL
half-life ([1]; female, human, plasma, oral, 5 mg, T1/2, day 1, female, 5 mg daily, fed, n = 5, mean (SD)): 113 h
half-life ([1]; female, human, plasma, oral, 5 mg, T1/2, day 12, female, 5 mg daily, fed, n = 5, mean (SD)): 79.8 h
AUC(0-t) ([1]; female, human, plasma, oral, 10 mg, AUC0–24, day 1, female, 10 mg daily, fed, n = 6, mean (SD)): 53.3 ng·h/mL
AUC(0-t) ([1]; female, human, plasma, oral, 10 mg, AUC0–24, day 12, female, 10 mg daily, fed, n = 6, mean (SD)): 295 ng·h/mL
half-life ([1]; female, human, plasma, oral, 10 mg, T1/2, day 1, female, 10 mg daily, fed, n = 6, mean (SD)): 34.2 h
half-life ([1]; female, human, plasma, oral, 10 mg, T1/2, day 12, female, 10 mg daily, fed, n = 6, mean (SD)): 58 h
average time to reach steady state ([1]; given a median half‐life of 67 hours): 14 days
half-life ([1]; human, plasma, oral, median half‐life, as given in the discussion): 67 h
AUC(0-t) ([1]; male, human, plasma, oral, 5 mg, AUC0–24, day 1, male, 5 mg daily, fed, n = 6, mean (SD)): 31.6 ng·h/mL
AUC(0-t) ([1]; male, human, plasma, oral, 5 mg, AUC0–24, day 12, male, 5 mg daily, fed, n = 6, mean (SD)): 163 ng·h/mL
half-life ([1]; male, human, plasma, oral, 5 mg, T1/2, day 1, male, 5 mg daily, fed, n = 6, mean (SD)): 68 h
half-life ([1]; male, human, plasma, oral, 5 mg, T1/2, day 12, male, 5 mg daily, fed, n = 6, mean (SD)): 58 h
AUC(0-t) ([1]; male, human, plasma, oral, 10 mg, AUC0–24, day 1, male, 10 mg daily, fed, n = 6, mean (SD)): 71 ng·h/mL
AUC(0-t) ([1]; male, human, plasma, oral, 10 mg, AUC0–24, day 12, male, 10 mg daily, fed, n = 6, mean (SD)): 432 ng·h/mL
half-life ([1]; male, human, plasma, oral, 10 mg, T1/2, day 12, male, 10 mg daily, fed, n = 6, mean (SD)): 65.1 h
AUC(0-t) ([1]; male, human, plasma, oral, 20 mg, AUC0–24, day 1, male, 20 mg daily, fed, n = 6, mean (SD)): 110 ng·h/mL
AUC(0-t) ([1]; male, human, plasma, oral, 20 mg, AUC0–24, day 12, male, 20 mg daily, fed, n = 6, mean (SD)): 433 ng·h/mL
half-life ([1]; male, human, plasma, oral, 20 mg, T1/2, day 1, male, 20 mg daily, fed, n = 6, mean (SD)): 44 h
half-life ([1]; male, human, plasma, oral, 20 mg, T1/2, day 12, male, 20 mg daily, fed, n = 6, mean (SD)): 56.8 h
Fe0–x, fraction excreted (VOR) ([1]; urine 0 to 24 hours (day 1), female, 5 mg daily, n = 5, mean (SD)): 0.00 (0.0) %
Fe0–x, fraction excreted (VOR) ([1]; urine 0 to 24 hours (day 1), male, 5 mg daily, n = 6, mean (SD)): 0.00 (0.0) %
Fe0–x, fraction excreted (VOR) ([1]; urine 0 to 288 hours (day 12), female, 5 mg daily, n = 5, mean (SD)): 0.0494 (0.087) %
Fe0–x, fraction excreted (VOR) ([1]; urine 0 to 288 hours (day 12), male, 5 mg daily, n = 6, mean (SD)): 0.0072 (0.018) %
inhibitory or inducing effect in vitro (CYP2B6): No inhibitory or inducing effect
inhibitory or inducing effect in vitro (CYP2C8): No inhibitory or inducing effect
inhibitory or inducing effect in vitro (CYP2C9): No inhibitory or inducing effect
inhibitory or inducing effect in vitro (CYP2D6): No inhibitory or inducing effect
